Shown are actives, neighbours in structure and some others; about 2.6% of the full set was active somewhere.
iPSC survival up – enhancers of single-cell hiPSC survival, primary screen, ATPlite luminescence; AID 602274, 2012; survival enhancement, % at 20 µM; 100% = ROCK inhibitor wells, 0% = DMSO; actives 0.044% (n = 360,000); in the data active = survival enhancement above about 18%;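 note: cells exposed to compounds for 16 hours before the ATP read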
ABCB6 inh MLPCN – ABCB6 transporter inhibitors, primary screen, K562-ABCB6 cells, flow cytometry, MLPCN library; K562-ABCB6 porphyrin accumulation, 1 h; hits give low values; fluorescence ratio to DMSO, % at 10 µM; actives 0.19% (n = 360,000);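 active = fluorescence ratio to DMSO below 75%, the collection mean minus 3 SD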;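 note: signal is porphyrin accumulated inside mitochondria; 100% equals median channel fluorescence of DMSO control wells; lower ratio means ABCB6 inhibition with less porphyrin fluorescence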
Target sequence (Q9NP58 whole entry, looked up): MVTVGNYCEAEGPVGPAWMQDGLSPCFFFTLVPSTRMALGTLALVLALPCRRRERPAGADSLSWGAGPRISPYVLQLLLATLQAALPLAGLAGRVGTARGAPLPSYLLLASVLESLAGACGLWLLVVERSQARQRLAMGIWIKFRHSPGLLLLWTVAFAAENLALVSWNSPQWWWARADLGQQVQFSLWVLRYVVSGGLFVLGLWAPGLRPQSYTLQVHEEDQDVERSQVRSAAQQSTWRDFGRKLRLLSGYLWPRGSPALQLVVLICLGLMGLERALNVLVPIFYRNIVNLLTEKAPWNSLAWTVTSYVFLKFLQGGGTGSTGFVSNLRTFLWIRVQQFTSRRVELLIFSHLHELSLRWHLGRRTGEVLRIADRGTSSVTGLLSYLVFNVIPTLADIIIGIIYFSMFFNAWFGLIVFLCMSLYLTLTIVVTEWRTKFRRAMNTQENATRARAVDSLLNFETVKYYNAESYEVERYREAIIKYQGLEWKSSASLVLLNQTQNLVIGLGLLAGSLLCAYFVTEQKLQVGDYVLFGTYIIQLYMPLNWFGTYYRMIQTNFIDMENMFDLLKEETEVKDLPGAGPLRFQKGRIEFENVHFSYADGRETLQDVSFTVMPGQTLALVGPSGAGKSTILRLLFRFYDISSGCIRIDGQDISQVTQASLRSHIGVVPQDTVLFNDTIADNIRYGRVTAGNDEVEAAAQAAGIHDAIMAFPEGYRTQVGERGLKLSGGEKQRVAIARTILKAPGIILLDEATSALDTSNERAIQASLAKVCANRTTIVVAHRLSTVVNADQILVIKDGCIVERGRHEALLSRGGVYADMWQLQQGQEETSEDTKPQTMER
MC4R ag barr – MC4R agonists recruiting beta-arrestin, primary screen, cell-based, luminescence, agonist arm of biased-ligand search | Melanocortin receptor 4 (Homo sapiens), P32245 | U2OS MC4R beta-arrestin complementation; percent of melanotan II response, DMSO zero | activation, % at 8.9 µM | actives 0.98% (n = 360,000);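 active = activation above a per-plate cutoff, the mean activation of sample wells on that plate plus 3 SD, cut at about 8% in these data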
MC4R antagonist – MC4R antagonists of cAMP signaling, primary screen, cell-based, TR-FRET, antagonist arm of biased-ligand search; Melanocortin receptor 4 (Homo sapiens), P32245; MC4R-expressing cells, MTII-stimulated cAMP, LANCE TR-FRET; inhibition, % at 6.5 µM; actives 0.48% (n = 360,000); AID 540295, 2011;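 active = inhibition above its plate's cutoff, the mean of tested wells on that plate plus 3 SD, cut at about 29% in these data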;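 note: 0% = Melanotan II alone and 100% = Melanotan II plus saturating MCL0020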
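Test system: U2OS cells stably expressing human melanocortin 4 receptor (MC4R); also added: Melanotan II challenge; compound: 6.5 µM single dose; timing: 30-min compound preincubation, 1-h Melanotan II challenge, 1-h detection, room temperature; signal: Eu-cAMP/anti-cAMP TR-FRET, emission 671 nm; repeats: one well per compound, no replicates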
Granule exo inh – LAMP-1 surface exposure blockers, TALL-104 cells – cell-based, flow cytometry, MLPCN library, primary screen; actives 0.66% (n = 360,000); inhibition, % at 10 µM; TALL-104 LAMP-1 surface exposure; cells stimulated with thapsigargin and PMA; AID 651702, 2012;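 active = inhibition above about 55%, limit read from the data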
TbMetRS inhib – T. brucei MetRS inhibitors, primary screen, biochemical, luminescence; AID 624268, 2012; purified T. brucei MetRS, ATP depletion, Kinase-Glo luminescence; methionyl-tRNA synthetase (Trypanosoma brucei brucei); inhibition, % at 11.9 µM; actives 0.4% (n = 360,000);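 active = inhibition above a per-plate cutoff of the control wells' mean inhibition plus 3 SD, cut at about 5.5% in these data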;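 note: 0% = DMSO wells median and 100% = median of wells with control inhibitor compound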
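Material – parasite MetRS enzyme · Medium – HEPES-MgCl2-KCl buffer plus DTT, spermine, BSA, pyrophosphatase · Reagent – ATP, methionine and E. coli bulk tRNA substrates · Times – 15 min enzyme-compound preincubation, 2 h reaction, 10 min detection, 25 °C · Measured by – luminescence of leftover ATP · Evaluation – percent inhibition relative to median high and low control wells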
cAMP nonselect – nonselective cAMP signaling inhibitors, parental cells, counter-screen for MC4R biased antagonist project, cell-based, TR-FRET, U2OS, forskolin, triplicate. actives 26% (n = 1,600). inhibition, % at 6.5 µM. LANCE TR-FRET. shares compounds with MC4R antagonist;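 active = mean inhibition over triplicates above the low-control well mean plus 3 SD, set per campaign, cut at about 13% in these data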;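 note: signal is single emission at 671 nm which falls as cellular cAMP rises; 0% = forskolin-stimulated wells and 100% = buffer without forskolin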
MC4R cAMP antag – MC4R cAMP antagonists, retest, confirmation, cell-based, TR-FRET. shares compounds with MC4R antagonist. MC4R-expressing cells, MTII-stimulated cAMP. inhibition, % at 6.5 µM. actives 27% (n = 1,600). AID 602195, 2012; in the data active = inhibition above about 29%;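 note: 0% = agonist stimulated wells alone and 100% = agonist stimulated wells plus saturating reference antagonist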
The depositor's hits bear a star.

c1ccc(Cn2c(CNc3nc4ccccc4n3CCN3CCCCC3)nc3ccccc32)cc1 was read as iPSC survival up -3, ABCB6 inh MLPCN 108, MC4R ag barr -3, MC4R antagonist 29*, Granule exo inh 13, TbMetRS inhib 0, cAMP nonselect -5 and MC4R cAMP antag 28.
Screening Clc1cc(Br)ccc1OCCn1ccnc1 returned iPSC survival up -2, ABCB6 inh MLPCN 90, MC4R ag barr -2, MC4R antagonist 3, Granule exo inh 0 and TbMetRS inhib 0.
Screening CC(=O)Nc1cccc(-c2cc(NC=O)c3ncc(-c4cccc(C(C)=O)c4)n3c2)c1 returned iPSC survival up -4, ABCB6 inh MLPCN 90, MC4R ag barr 5, MC4R antagonist -16, Granule exo inh -12 and TbMetRS inhib 0.
O=C(NCCCCCCNC(=O)N1CCCCCC1)N1CCCCCC1 was read as iPSC survival up 4, ABCB6 inh MLPCN 103, MC4R ag barr 1, MC4R antagonist 30*, Granule exo inh -4, TbMetRS inhib 0, cAMP nonselect -3 and MC4R cAMP antag 0.
O=S1(=O)CC(N2CCCC2)CN1Cc1cn(Cc2ccccc2)nn1 (stereo unspecified) was read as iPSC survival up 0, ABCB6 inh MLPCN 100, Granule exo inh -4 and TbMetRS inhib 0.
For CSc1nc(-c2ccccc2)c(C#N)c(=O)[nH]1 the results were iPSC survival up 1, ABCB6 inh MLPCN 97, MC4R ag barr 1, MC4R antagonist 21, Granule exo inh -2 and TbMetRS inhib 0.
`CO/N=C/c1ccc(Sc2ccc(C)cc2)c([N+](=O)[O-])c1` gave iPSC survival up 4, ABCB6 inh MLPCN 107, MC4R ag barr -1, MC4R antagonist 29*, Granule exo inh -10, TbMetRS inhib 2, cAMP nonselect -2 and MC4R cAMP antag -12.
Screening O=C(N/N=C/C(Cl)=C/c1ccc([N+](=O)[O-])cc1)C(=O)Nc1cccc(C(=O)O)c1 returned iPSC survival up 0, ABCB6 inh MLPCN 100, MC4R ag barr 1, MC4R antagonist 20, Granule exo inh -4 and TbMetRS inhib 0.
Screening CNC(=O)NC(=O)CSc1nc(-c2cccs2)c(C#N)c(=O)[nH]1 returned iPSC survival up 1, ABCB6 inh MLPCN 102, MC4R ag barr -1, MC4R antagonist 121*, Granule exo inh 0, TbMetRS inhib 0, cAMP nonselect 87* and MC4R cAMP antag 153*.
COCCn1c(SCC(=O)NC2CCCCC2C)nnc1-c1ccncc1 (stereo unspecified) was read as iPSC survival up 1, ABCB6 inh MLPCN 97, MC4R ag barr 0, MC4R antagonist 29*, Granule exo inh 5, TbMetRS inhib 0, cAMP nonselect 0 and MC4R cAMP antag -4.
For CCCCCCCC[n+]1cccc2c3ccccc3ccc21 the results were iPSC survival up -5, ABCB6 inh MLPCN 96, MC4R ag barr 7, MC4R antagonist -13, Granule exo inh 28 and TbMetRS inhib 2.
Screening O=C(Nc1ccccc1)C1=C[C@H](c2csc3ccccc23)C[C@H](OCc2ccc(CO)cc2)O1 returned iPSC survival up 1, ABCB6 inh MLPCN 94, MC4R ag barr 2, MC4R antagonist 13, Granule exo inh 5 and TbMetRS inhib 0.
CC1(C)Cc2c(c(N3CCOCC3)nc3sc4c(NCC5CCCO5)nnnc4c23)CS1 (stereo unspecified) was read as iPSC survival up 0, ABCB6 inh MLPCN 104, MC4R ag barr 1, MC4R antagonist 31*, Granule exo inh 5, TbMetRS inhib 0, cAMP nonselect 0 and MC4R cAMP antag -1.
c1ccc2c3c(c(CN4CCCC4)cc2c1)COC3 was read as iPSC survival up 3, ABCB6 inh MLPCN 105, MC4R ag barr 0, MC4R antagonist 30*, Granule exo inh -1, TbMetRS inhib 0, cAMP nonselect 1 and MC4R cAMP antag -18.
For CCc1nc2sc3c(c2c(=O)n1CCO)CCC3 the results were iPSC survival up 0, ABCB6 inh MLPCN 106, MC4R ag barr -2, MC4R antagonist -4, Granule exo inh -8 and TbMetRS inhib 0.
Screening COc1ccc(-c2csc(/C(C#N)=C\c3ccc(OC)c([N+](=O)[O-])c3)n2)cc1 returned iPSC survival up 2, ABCB6 inh MLPCN 118, MC4R ag barr -3, MC4R antagonist 0, Granule exo inh 3 and TbMetRS inhib 0.
`COc1cc(OC)cc(C(=O)Nc2nc3ccc(S(C)(=O)=O)cc3s2)c1` gave iPSC survival up -1, ABCB6 inh MLPCN 101, MC4R ag barr -3, MC4R antagonist 34*, Granule exo inh 0, TbMetRS inhib 1, cAMP nonselect -2 and MC4R cAMP antag -5.
Screening CC1(CC(=O)N/N=C/c2ccc(-c3cccc(C(F)(F)F)c3)o2)OCCO1 returned iPSC survival up -1, ABCB6 inh MLPCN 96, MC4R ag barr -3, MC4R antagonist 1, Granule exo inh -2 and TbMetRS inhib -1.
`CCOC(=O)C1(CCc2ccccc2)CCN(Cc2ccc(C(=O)OC)cc2)CC1` gave iPSC survival up -1, ABCB6 inh MLPCN 96, MC4R ag barr 1, MC4R antagonist 6, Granule exo inh 21 and TbMetRS inhib 0.
`CCCCNc1c(-c2ccc(OC)c(SC3CCCCC3)c2)nc2cc(C)ccn12` gave iPSC survival up -2, ABCB6 inh MLPCN 94, MC4R ag barr -2, MC4R antagonist 18, Granule exo inh -4 and TbMetRS inhib 0.

Screening data from PubChem.
